Reference: ChEMBL document CHEMBL4229410, “Facile construction of fused benzimidazole-isoquinolinones that induce cell-cycle arrest and apoptosis in colorectal cancer cells” (Bioorg Med Chem, 2018)

Legend:
HT-29 = assay: Growth inhibition of human HT-29 cells by MTT assay; format: functional
Summary of the method: (§1)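 MTT viability assay: 3×10³ cells/well were pre-incubated for 24 h, then exposed to 0, 12.5, 25, 50, 100 or 200 μM for 12, 24, 48 or 72 h. MTT was added at 0.5 mg/mL final for 4 h, formazan dissolved in DMSO, and absorbance read at 570 nm. GI₅₀ was taken from growth-inhibition curves; mean ± SD of three independent experiments, each in sextuplicate.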

SW-620 = assay: Growth inhibition of human SW620 cells by MTT assay; format: functional; summary of the method: as §1

Row | GI50 (HT-29) | GI50 (SW-620) | Structure (SMILES)
1 | > 100 µM | > 100 µM | O=C(Nc1c2ccccc2c(=O)n2c1[nH]c1ccccc12)c1ccccc1
2 | 43.7 to 100 µM | 46 to 100 µM | O=C(c1ccco1)N(c1ccccc1Br)c1c2ccccc2c(=O)n2c1[nH]c1ccccc12
3 | 61.3 µM | 57.9 µM | O=C(c1cccnc1)N(c1ccccc1Br)c1c2ccccc2c(=O)n2c1[nH]c1ccccc12
4 | 51.3 µM | 47.6 µM | O=C(c1cccs1)N(c1c2ccccc2c(=O)n2c1[nH]c1ccccc12)C1CC1
5 | > 100 µM | > 100 µM | O=C(c1ccccc1)N(c1ccccc1)c1c2ccccc2c(=O)n2c1[nH]c1ccccc12
6 | 52.8 µM | 53.5 µM | CC(C)CN(C(=O)c1ccco1)c1c2ccccc2c(=O)n2c1[nH]c1ccccc12
7 | 59.8 µM | 52.7 µM | CC(C)CN(C(=O)c1ccccc1C(=O)O)c1c2ccccc2c(=O)n2c1[nH]c1ccccc12
8 | 57.2 to 100 µM | 46.9 to 100 µM | CC(=O)N(c1ccccc1Br)c1c2ccccc2c(=O)n2c1[nH]c1ccccc12
9 | 74.3 µM | 69.7 µM | O=C(c1ccccc1)N(Cc1ccccc1)c1c2ccccc2c(=O)n2c1[nH]c1ccccc12
10 | 52.3 µM | 48.9 µM | O=C(c1ccncc1)N(CCc1ccccc1)c1c2ccccc2c(=O)n2c1[nH]c1ccccc12
11 | 49.5 µM | 44.1 µM | CC(C)CN(C(=O)c1cccs1)c1c2ccccc2c(=O)n2c1[nH]c1ccccc12
